Mdm2 MdmX PPI – inhibitors of human Mdm2-MdmX association, primary screen, cell-based, luminescence, split luciferase, SaOS-2, uHTS | Protein Mdm4 (Homo sapiens) + E3 ubiquitin-protein ligase Mdm2 (Homo sapiens), … | 330,000 compounds, 3% hits | AID 485346, 2010 | SaOS-2 split-luciferase Mdm2/MdmX complementation | inhibition, % at 8 µM;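 active = inhibition of at least 50% at 8 µM in the primary screen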
SKKanGAS inh – S. pyogenes SKKanGAS growth inhibitors in kanamycin, primary screen, streptokinase expression inhibitor project, SKKanGAS strain, BacTiter-Glo luminescence. inhibition, % at 7.5 µM. AID 1662, 2009. 300,000 compounds, 1.3% hits. 6 h;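 active = mean replicate score, as percent of positive control median, at least 50; inconclusive = mean below 50 but one replicate at or above 50; inactive = mean and every replicate below 50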;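 also: strain carries kanamycin resistance gene driven by streptokinase promoter and grows in 40 µg/ml kanamycin; loss of luminescence reflects streptokinase promoter inhibition or plain growth inhibition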
Beta cell apopt – inhibitors of cytokine-induced beta cell apoptosis, primary screen, luminescence; INS-1E cytokine-induced death, ATP luminescence, 48 h; percent of positive-control rescue, neutral wells zero; protection from apoptosis, % (test concentration not listed); 300,000 compounds, 0.8% hits; AID 435005, 2010;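 active = Every replicate reaches about 75%, or at least half do and their mean reaches it too, limit read from the data; inconclusive = At least half of replicates reach the limit but their mean does not; inactive = Under half of replicates reach the limit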;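 also: higher means more ATP so stronger rescue from cytokine killing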
UPR XBP1 act – activators of adaptive XBP1 UPR arm, primary screen, cell-based, CHO-XBP1 luciferase reporter, luminescence, uHTS. AID 463104, 2010. 330,000 compounds, 0.33% hits. activation, % at 20 µM. IRE1-XBP1 UPR activation; percent of tunicamycin response, DMSO as zero;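 active = versus positive control, 20 µM dose yields 30% or more activation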
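Material: IRE1-XBP1 luciferase reporter CHO line / Quantity: one thousand reporter cells per well / Buffer or medium: F12 with 10% serum / Compound: 20 µM single concentration, DMSO 1% / Times: 6 h treatment, 37 °C / Detection: Steady-Glo luciferase glow luminescence, 10 min after reagent addition / Benchmarks: tunicamycin high, DMSO low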
CSC inhib – cancer stem cell viability inhibitors, primary screen, luminescence. cancer stem cell-like cells viability. inhibition, % at 7.5 µM. 300,000 compounds, 1.1% hits. AID 2717, 2010; in the data active = inhibition above about 75%; inconclusive = no clear call, values can overlap the other calls; tested in HMLE shEcad cells
UPR CHOP act – activators of apoptotic CHOP UPR arm, primary screen, cell-based, CHO-CHOP luciferase reporter, luminescence, uHTS; UPR activation; percent of tunicamycin response over DMSO baseline; activation, % at 10 µM; 330,000 compounds, 0.34% hits; AID 449763, 2010;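 active = at 10 µM dose, activation of 40% or more, normalized to positive control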
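Assay system: CHO cells with stable CHOP pathway luciferase reporter; Buffer or medium: F12 plus 10% serum; Times: 16-18 h cell attachment, then 6 h compound exposure, 37 °C; Signal: luciferase luminescence; Read-out basis: percent activation relative to tunicamycin control; Control set: tunicamycin high control, DMSO low control.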
Mdm2-MdmX conf – Mdm2-MdmX complex disruptors, retested hits, confirmation, luminescence, single concentration | Mdm2-MdmX binding, luminescent assay | shares compounds with Mdm2 MdmX PPI | inhibition, % at 8 µM | 10,000 compounds, 55% hits; in the data active = inhibition above about 40%
FLuc counter – full-length luciferase signal inhibition, confirmation, counter-screen for Mdm2/MdmX interaction inhibitor project, cell-based, single concentration, SaOS-2; shares compounds with Mdm2 MdmX PPI; 6,200 compounds, 77% hits; inhibition, % at 8 µM; AID 504607, 2011; SaOS-2 full-length luciferase counterscreen, luminescence;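 active = mean inhibition at 8 µM reaching about 37%, which flags the compound as non-specific, limit read from the data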;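 also: p53-null SaOS-2 cells with luciferase driven by a doxycycline-inducible promoter; compound on cells about two nights before reading with doxycycline added after day one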
Each line names hits and unclear results; the compound was inactive in the other large screens (follow-up assays come after a bar, where shown). Sampled rows, rich in hits. Any-hit rate of the full collection: about 4.8%.

CC(C)(C)n1nnnc1C(c1ccc(C(F)(F)F)cc1)N(Cc1ccccc1)Cc1ccco1 (stereo unspecified)	Mdm2 MdmX PPI 77, Beta cell apopt 117 | Mdm2-MdmX conf inactive
O=C(Nc1ccncc1)c1ccccc1F	Mdm2 MdmX PPI 51 | Mdm2-MdmX conf inactive
O=C(Nc1ccccc1C(=O)NC(Cc1ccccc1)C(=O)NC1CCCCCC1)c1ccccc1 (stereo unspecified)	Mdm2 MdmX PPI 62 | Mdm2-MdmX conf inactive
CCOC(=O)c1ccc(NC(=O)Nc2ccon2)cc1	Mdm2 MdmX PPI 52.8, CSC inhib 77.8 | Mdm2-MdmX conf 42.8 | FLuc counter 115.1
CCN1CNC(=S)N(Cc2ccccc2)C1	none
COc1ccccc1NC(=O)C(C)OC(=O)CCCc1c[nH]c2ccccc12 (stereo unspecified)	none
Cc1cc(C(=O)N/N=C/c2ccc3c(c2)OCO3)c(C)n1-c1ccc(F)cc1	none
Cc1[nH]c2ccccc2c1C(C#N)(C#N)C1C(=O)c2ccccc2C1=O	Mdm2 MdmX PPI 61.3, SKKanGAS inh 64.5 | Mdm2-MdmX conf 43.1 | FLuc counter inactive
CC1CCC(C(C)C)C(OC(=O)COC(=O)c2cccn2C)C1 (stereo unspecified)	none
Cc1cc(C)nc(NC(=S)Nc2ccc(Br)cc2Cl)c1	Mdm2 MdmX PPI 51 | Mdm2-MdmX conf inactive
CC/C(=C\C1CCCCC1)C(NP(=O)(c1ccccc1)c1ccccc1)c1ccccc1 (stereo unspecified)	Mdm2 MdmX PPI 55.4, SKKanGAS inh 100.9, CSC inhib 126.3 | Mdm2-MdmX conf inactive
COCCn1c(SCC(=O)NC2CCCC(C)C2C)nc2ccccc2c1=O (stereo unspecified)	none (no result: SKKanGAS inh, Beta cell apopt, CSC inhib)
CN(Cc1ccccc1)C(=O)C1CCN(S(=O)(=O)c2cccc3nonc23)CC1	none
CCN(CC)Cc1ccc(NC(=O)c2sc3cc(Cl)ccc3c2Cl)cc1	Mdm2 MdmX PPI 55, CSC inhib 101 | Mdm2-MdmX conf inactive
O=C(Nc1ccccc1)Nc1ccc(Br)c(Cl)c1	Mdm2 MdmX PPI 86.8 | Mdm2-MdmX conf 43.9 | FLuc counter 48.2
COc1ccc(NC(=O)CSc2nc(C3CC3)nc3ccccc23)cc1	Mdm2 MdmX PPI 60 (no result: CSC inhib) | Mdm2-MdmX conf inactive
CCCCCCc1cc2cc(S(=O)(=O)c3ccc(F)cc3)c(=O)oc2cc1O	Mdm2 MdmX PPI 57 | Mdm2-MdmX conf 51 | FLuc counter 85
CCOc1cc(/C=C2\CCCc3c2nc2ccccc2c3C(=O)O)ccc1OC	none
CC1(C)CCN2CCC(C)(C)c3c(O)ccc1c32	Mdm2 MdmX PPI 91.5, Beta cell apopt 110.7, CSC inhib 131.3 | Mdm2-MdmX conf 83.0 | FLuc counter 40.4
CCC/C=C1/CCCOC(C(=O)NCc2ccc(C)o2)(C(F)(F)F)C1 (stereo unspecified)	none (no result: SKKanGAS inh)
CC(Oc1cc2oc(=O)c3c(c2cc1Cl)CCCC3)C(=O)NCCN1CCOCC1 (stereo unspecified)	none
O=C(N/N=C(\Cc1ncc[nH]1)c1ccccc1)c1cccnc1	Mdm2 MdmX PPI 54, CSC inhib 100 (no result: SKKanGAS inh) | Mdm2-MdmX conf 64 | FLuc counter inactive
COc1cc2ncnc(Nc3ccc4c(c3)OCO4)c2cc1OC	none
Cc1ccc(C)c(NCC(=O)c2ccc(Cl)cc2)c1	none
O=C(O)Cc1cc(I)c(Oc2ccc(O)c(I)c2)c(I)c1	Mdm2 MdmX PPI 52.9 | Mdm2-MdmX conf inactive
Cc1ccc2oc(C(=O)Nc3ccc(S(=O)(=O)Nc4ncccn4)cc3)c(C)c2c1	none
COc1cc(C(=O)Nc2ccc3c(c2)N(C(=O)CCN(C)C)c2ccccc2CC3)cc(OC)c1OC	Mdm2 MdmX PPI 61 | Mdm2-MdmX conf 41 | FLuc counter 100
Cc1ccc2ncnc(Nc3ccccc3)c2c1	none
CC(C)(C)C(=O)NC(=S)Nc1cc(C(F)(F)F)ccc1N1CCOCC1	none
CC(C)C(=O)Nc1ccc(C(=O)NNC(=S)NC(=O)c2cccs2)cc1	SKKanGAS inh inconclusive
O=C(Nc1ccc(Cl)c(S(=O)(=O)N2CCCC2)c1)c1cc(=O)[nH]c2ccccc12	Mdm2 MdmX PPI 51.6 (no result: SKKanGAS inh) | Mdm2-MdmX conf inactive
CN(CC(=O)Nc1ccccc1Cl)C(=O)Cn1cnc2ccccc2c1=O	none (no result: SKKanGAS inh, Beta cell apopt, CSC inhib)
COc1ccc(NS(=O)(=O)c2cc(C)ccc2NC(=O)c2cc(C)oc2C)cc1	Mdm2 MdmX PPI 63.9 | Mdm2-MdmX conf 58.0 | FLuc counter 125.6
COc1ccccc1N1CCN(C(=O)c2sc3ncnc(N4CCN(c5ccccn5)CC4)c3c2C)CC1	Mdm2 MdmX PPI 56.0 (no result: CSC inhib) | Mdm2-MdmX conf 48.0 | FLuc counter 87.6
COc1ccc(CC(=O)Nc2ccc(S(=O)(=O)N(C)C3CCN(C)CC3)cc2)cc1	none (no result: SKKanGAS inh, Beta cell apopt, CSC inhib)
CC1(C)CC(=O)c2c(O)cc(OCC(=O)Nc3ccc(S(N)(=O)=O)cc3)cc2O1	none
